Measured values gathered from unrelated publications.
Compare with care: the assays were run in different laboratories.
Cell line: HepG2
Effect on: cell growth or viability

Cc1cc(Nc2ccc(S(F)(F)(F)(F)F)cc2)n2ncnc2n1
CC50: > 50 µM

N=C(N)NCc1ccc(NC(=O)c2ccc(C(=O)Nc3cnc(C4=CCN(C(=N)N)CC4)cn3)cc2)cc1
CC50 (MTS; 24 h): 585 µM

Cc1cnc(Nc2ccc(C(=O)N3CCC(N4CCCC4)CC3)cc2)nc1-c1ccc(Cl)s1
CC50 (44 h): 10.5 µM

N=C(N)NCc1ccc(NC(=O)c2ccc(C(=O)Nc3ccc(C4=CCN(C(=N)N)CC4)cc3)nc2)cc1
CC50 (MTS; 24 h): > 117 µM

Cc1ccc(-c2nc(Nc3ccc(C(=O)N4CCC(N5CCCC5)CC4)cc3)ncc2Cl)s1
CC50 (44 h): 9.3 µM

CC(=O)Oc1ccccc1C(=O)O
CC50 (ATP luminescence): > 1000 µM

CC(C)c1c(C(=O)Nc2ccccc2)c(-c2ccccc2)c(-c2ccc(F)cc2)n1CC[C@@H](O)C[C@@H](O)CC(=O)O
CC50 (MTT; 24 h): ~100 µM

CCCCCCCCCCCC(=O)Nc1nc(N)nc2c1ncn2[C@H]1CO[C@@H](CO)O1
CC50: > 100 µM

COC(=O)c1c(C)ncn1CC(c1c[nH]c2cc(Br)ccc12)c1c[nH]c2cc(Br)ccc12
CC50 (MTS; 24 h): > 20 µM

N=C(N)NCc1ccc(NC(=O)c2ccc(C(=O)Nc3ccc(C4=CCN(C(=N)N)CC4)cn3)cc2)cc1
CC50 (MTS; 24 h): 353 µM

Cc1cn(CC(c2cn(C)c3ccccc23)c2cn(C)c3ccccc23)nn1
CC50 (MTS; 24 h): > 20 µM

N=C(N)NCc1ccc(NC(=O)C23CCC(C(=O)Nc4ccc(C5=CCN(C(=N)N)CC5)cc4)(CC2)CC3)cc1
CC50 (MTS; 24 h): 253 µM

COC(=O)c1c(C)ncn1CC(c1c[nH]c2ccc(C)cc12)c1c[nH]c2ccc(C)cc12
CC50 (MTS; 24 h): > 20 µM

COc1ccc(NC(=O)N2CCCCN3C[C@H](c4ccc(C#Cc5ccccc5)cc4)[C@@H]3C2)cc1
CC50: 10 µM

COC(=O)c1c(C)ncn1CC(c1cn(C)c2ccccc12)c1cn(C)c2ccccc12
CC50 (MTS; 24 h): > 20 µM

NCC(=O)CCC(=O)O
CC50 (ATP luminescence): > 1000 µM
